Activity calls are given as the source filed them. The calls are words filed in the database; no cut-off is given here.
Key:
SARS-CoV-2 = assay: Antiviral activity against SARS-COV 2 infected in quadruplicate Vero E6 cells with DYRA supernatant assessed as reduction in viral replication at 0.8 uM; assay type: functional; settings: Severe acute respiratory syndrome coronavirus 2, Vero C1008
Influenza A virus [1] = assay: Antiviral activity against Influenza A Puerto Rico/8/34/H1N1 infected in human A549 cells assessed as reduction in viral protein expression at 20 uM treated for 1 hr during viral adsorption followed by staining with anti-Flu antibody observed at 24 hrs post infection by In-cell western assay; assay type: functional, organism-based; settings: A/Puerto Rico/8/1934(H1N1)
[2] = Inhibition of DENV NS5-MTase domain using GpppA2'OMe-RNA74 as a substrate incubated for 30 mins by filter binding assay; design: species or system dengue virus type 2; settings: read-out: IC50
Outline: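 MTase (1 μM) incubated with increasing inhibitor in 40 mM Tris-HCl pH 7.5, 5 mM DTT, 10 μM AdoMet ([3H]-labelled), 0.5 μM GpppA2′OMe-RNA74 substrate, 30 °C for 30 min; stopped in ice-cold 100 μM AdoHcy; DEAE filter binding, scintillation counting.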

MDCK = assay: Cytotoxicity against MDCK cells assessed as reduction in cell viability measured after 24 hrs by MTT assay; assay type: cell-based, Canis lupus familiaris; settings: dog, mdck, 24 h
Influenza A virus [3] = assay: Antiviral activity against Influenza A Puerto Rico/8/34/H1N1 infected in human A549 cells assessed as reduction in viral protein expression at 20 uM treated for 24 hrs post viral adsorption followed by staining with anti-Flu antibody observed at 24 hrs post infection by In-cell western assay; assay type: functional, organism-based; settings: A/Puerto Rico/8/1934(H1N1)

SMILES: FC(F)(F)c1cccc(Nc2nc(NCCOc3ccccc3)nc3[nH]cnc23)c1
- inhibition at 0.8 µM (SARS-CoV-2): 83.5%
- Activity (Influenza A virus [1]): Active
- IC50 [2]: 112 µM
- CC50 (MDCK): 77 µM
- Activity (Influenza A virus [3]): Active

— ChEMBL document CHEMBL4842338, “System-oriented optimization of multi-target 2,6-diaminopurine derivatives: Easily accessible broad-spectrum antivirals active against flaviviruses, influenza virus and SARS-CoV-2” (Eur J Med Chem, 2021)
